The source made the active and inactive calls. The rule behind the calls is not given here.
How the values were obtained:
Type in all cases: functional
SR = assay: Antiproliferative activity against human SR cells assessed as growth inhibition at 10 uM relative to control; conditions: read-out: GI
Procedure, shortened: (§1)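 NCI 60 human tumour cell line panel screen. Compounds tested at a single dose and growth inhibition (%) determined for each line.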

CCRF-CEM = assay: Antiproliferative activity against human CCRF-CEM cells assessed as growth inhibition at 10 uM relative to control; conditions: read-out: GI
Procedure, shortened: (§2)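 Single-dose screen run by the US National Cancer Institute across its 60-human tumour cell line panel. Each compound was tested at one concentration. Percent growth inhibition was recorded for each cell line.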

HL-60(TB) = assay: Antiproliferative activity against human HL-60(TB) cells assessed as growth inhibition at 10 uM relative to control; conditions: read-out: GI
K562 = assay: Antiproliferative activity against human K562 cells assessed as growth inhibition at 10 uM relative to control; procedure, shortened: as §2
MOLT-4 = assay: Antiproliferative activity against human MOLT-4 cells assessed as growth inhibition at 10 uM relative to control; conditions: read-out: GI; procedure, shortened: as §2
A549 = assay: Antiproliferative activity against human A549 cells assessed as growth inhibition at 10 uM relative to control; conditions: read-out: GI; procedure, shortened: as §2
EKVX = assay: Antiproliferative activity against human EKVX cells assessed as growth inhibition at 10 uM relative to control; conditions: read-out: GI; procedure, shortened: as §2
HOP-62 = assay: Antiproliferative activity against human HOP-62 cells assessed as growth inhibition at 10 uM relative to control; conditions: read-out: GI; procedure, shortened: as §2
NCI-H23 = assay: Antiproliferative activity against human NCI-H23 cells assessed as growth inhibition at 10 uM relative to control; conditions: read-out: GI; procedure, shortened: as §2
NCI-H522 = assay: Antiproliferative activity against human NCI-H522 cells assessed as growth inhibition at 10 uM relative to control; conditions: read-out: GI; procedure, shortened: as §2
COLO 205 = assay: Antiproliferative activity against human COLO 205 cells assessed as growth inhibition at 10 uM relative to control; conditions: read-out: GI; procedure, shortened: as §2
KM12 = assay: Antiproliferative activity against human KM12 cells assessed as growth inhibition at 10 uM relative to control; conditions: read-out: GI; procedure, shortened: as §2
SW-620 = assay: Antiproliferative activity against human SW-620 cells assessed as growth inhibition at 10 uM relative to control; conditions: read-out: GI; procedure, shortened: as §1
SF-295 = assay: Antiproliferative activity against human SF-295 cells assessed as growth inhibition at 10 uM relative to control; conditions: read-out: GI; procedure, shortened: as §2
SF-539 = assay: Antiproliferative activity against human SF-539 cells assessed as growth inhibition at 10 uM relative to control; procedure, shortened: as §2
SNB-75 = assay: Antiproliferative activity against human SNB-75 cells assessed as growth inhibition at 10 uM relative to control; conditions: read-out: GI; procedure, shortened: as §1
U-251 = assay: Antiproliferative activity against human U251 cells assessed as growth inhibition at 10 uM relative to control; conditions: read-out: GI; procedure, shortened: as §1
Malme-3M = assay: Antiproliferative activity against human Malme-3M cells assessed as growth inhibition at 10 uM relative to control; conditions: read-out: GI; procedure, shortened: as §2
M14 = assay: Antiproliferative activity against human M14 cells assessed as growth inhibition at 10 uM relative to control; conditions: read-out: GI; procedure, shortened: as §2
SK-MEL-28 = assay: Antiproliferative activity against human SK-MEL-28 cells assessed as growth inhibition at 10 uM relative to control; conditions: read-out: GI; procedure, shortened: as §1
SK-MEL-5 = assay: Antiproliferative activity against human SK-MEL-5 cells assessed as growth inhibition at 10 uM relative to control; conditions: read-out: GI; procedure, shortened: as §1
UACC-62 = assay: Antiproliferative activity against human UACC-62 cells assessed as growth inhibition at 10 uM relative to control; procedure, shortened: as §1
IGROV-1 = assay: Antiproliferative activity against human IGROV-1 cells assessed as growth inhibition at 10 uM relative to control; conditions: read-out: GI; procedure, shortened: as §2
OVCAR-3 = assay: Antiproliferative activity against human OVCAR-3 cells assessed as growth inhibition at 10 uM relative to control; conditions: read-out: GI; procedure, shortened: as §2
NCI/ADR-RES = assay: Antiproliferative activity against human NCI/ADR-RES cells assessed as growth inhibition at 10 uM relative to control; conditions: read-out: GI; procedure, shortened: as §2
SK-OV-3 = assay: Antiproliferative activity against human SK-OV-3 cells assessed as growth inhibition at 10 uM relative to control; conditions: read-out: GI; procedure, shortened: as §1
786-0 = assay: Antiproliferative activity against human 786-0 cells assessed as growth inhibition at 10 uM relative to control; conditions: read-out: GI; procedure, shortened: as §2
A498 = assay: Antiproliferative activity against human A498 cells assessed as growth inhibition at 10 uM relative to control; conditions: read-out: GI; procedure, shortened: as §2
CAKI-1 = assay: Antiproliferative activity against human CAKI-1 cells assessed as growth inhibition at 10 uM relative to control; conditions: read-out: GI; procedure, shortened: as §2
SN12C = assay: Antiproliferative activity against human SN12C cells assessed as growth inhibition at 10 uM relative to control; conditions: read-out: GI; procedure, shortened: as §1
TK-10 = assay: Antiproliferative activity against human TK-10 cells assessed as growth inhibition at 10 uM relative to control; conditions: read-out: GI; procedure, shortened: as §1
UO-31 = assay: Antiproliferative activity against human UO-31 cells assessed as growth inhibition at 10 uM relative to control; conditions: read-out: GI; procedure, shortened: as §1
PC-3 = assay: Antiproliferative activity against human PC-3 cells assessed as growth inhibition at 10 uM relative to control; conditions: read-out: GI; procedure, shortened: as §2
DU-145 = assay: Antiproliferative activity against human DU-145 cells assessed as growth inhibition at 10 uM relative to control; conditions: read-out: GI; procedure, shortened: as §2
MDA-MB-231 = assay: Antiproliferative activity against human MDA-MB-231 cells assessed as growth inhibition at 10 uM relative to control; conditions: read-out: GI; procedure, shortened: as §2
BT-549 = assay: Antiproliferative activity against human BT-549 cells assessed as growth inhibition at 10 uM relative to control; conditions: read-out: GI; procedure, shortened: as §2
T47D = assay: Antiproliferative activity against human T47D cells assessed as growth inhibition at 10 uM relative to control; procedure, shortened: as §1
MDA-MB-468 = assay: Antiproliferative activity against human MDA-MB-468 cells assessed as growth inhibition at 10 uM relative to control; conditions: read-out: GI; procedure, shortened: as §2
OVCAR-8 = assay: Antiproliferative activity against human OVCAR-8 cells assessed as growth inhibition at 10 uM relative to control; conditions: read-out: GI; procedure, shortened: as §2
Leukemia cell = assay: Antiproliferative activity against human leukemia cells
[1] = Antiproliferative activity against human Non-small cell lung cancer cells; conditions: Non-small cell lung cancer cell line
[2] = Antiproliferative activity against human colon cancer cells; conditions: Colon cancer cell line
[3] = Antiproliferative activity against human Melanoma cells; conditions: Melanoma cell line
[4] = Antiproliferative activity against human ovarian cancer cells; conditions: Ovarian cancer cell line
[5] = Antiproliferative activity against human renal cancer cells; conditions: Renal cancer cell line, read-out: LC50 (the source's name)
[6] = Antiproliferative activity against human prostate cancer cells; conditions: Prostate tumor cell line
[7] = Antiproliferative activity against human breast cancer cells; conditions: Breast cancer cell line
[8] = read-out: LC50 (the source's name)

With `CC/C(=C(\c1ccccc1)c1ccc(OCCN(C)C)cc1)c1ccccc1` [TAMOXIFEN] the inhibition of growth at 10 µM (SR) was -18.9%, the inhibition of growth at 10 µM (CCRF-CEM) was 65.4% and the inhibition of growth at 10 µM (HL-60(TB)) was 60.4%. For the same compound, the “growth inhibition (GI)” value (K562) was “inactive”, the inhibition of growth at 10 µM (MOLT-4) was 66.7% and the inhibition of growth at 10 µM (A549) was 50.2%. The inhibition of growth at 10 µM (EKVX) was 40%, the inhibition of growth at 10 µM (HOP-62) was 56.9% and the inhibition of growth at 10 µM (NCI-H23) was 39.7%. The inhibition of growth at 10 µM (NCI-H522) was 53.4%, the inhibition of growth at 10 µM (COLO 205) was -89% and the inhibition of growth at 10 µM (KM12) was 75%. For the same compound, the inhibition of growth at 10 µM (SW-620) was 95.1%, the inhibition of growth at 10 µM (SF-295) was 59.8% and the “growth inhibition (GI)” value (SF-539) was “inactive”. It also gave an inhibition of growth at 10 µM (SNB-75) of 60.1%, an inhibition of growth at 10 µM (U-251) of 95.2% and an inhibition of growth at 10 µM (Malme-3M) of -67.5%. It also gave an inhibition of growth at 10 µM (M14) of -75%, an inhibition of growth at 10 µM (SK-MEL-28) of 88.7% and an inhibition of growth at 10 µM (SK-MEL-5) of -95.2%. The “growth inhibition (GI)” value (UACC-62) was “inactive”, the inhibition of growth at 10 µM (IGROV-1) was 58.8% and the inhibition of growth at 10 µM (OVCAR-3) was 47.1%. It also gave an inhibition of growth at 10 µM (NCI/ADR-RES) of 56.8%, an inhibition of growth at 10 µM (SK-OV-3) of 33.2% and an inhibition of growth at 10 µM (786-0) of -41%. The inhibition of growth at 10 µM (A498) was 35.9%, the inhibition of growth at 10 µM (CAKI-1) was 70.9% and the inhibition of growth at 10 µM (SN12C) was 52.3%. It also gave an inhibition of growth at 10 µM (TK-10) of 48.1%, an inhibition of growth at 10 µM (UO-31) of 59.7% and an inhibition of growth at 10 µM (PC-3) of 65.6%. The inhibition of growth at 10 µM (DU-145) was 34.6%, the inhibition of growth at 10 µM (MDA-MB-231) was 54.8% and the inhibition of growth at 10 µM (BT-549) was 30.2%. For the same compound, the “growth inhibition (GI)” value (T47D) was “inactive”, the inhibition of growth at 10 µM (MDA-MB-468) was -13.3% and the inhibition of growth at 10 µM (OVCAR-8) was 39.5%. The GI50 (Leukemia cell) was 2.08 µM, the TGI (Leukemia cell) was 6.42 µM and the GI50 [1] was 4.01 µM. For the same compound, the TGI [1] was 9.2 µM, the CC50 [1, 8] was 2.6 µM and the GI50 [2] was 1.88 µM. The TGI [2] was 5.96 µM, the GI50 [3] was 2.03 µM and the TGI [3] was 5.49 µM. The GI50 [4] was 4.7 µM, the TGI [4] was 11.9 µM and the CC50 [4, 8] was 2.78 µM. For the same compound, the CC50 [5] was 2.59 µM, the GI50 [6] was 4.4 µM and the TGI [6] was 11.1 µM. For the same compound, the CC50 [6, 8] was 233 µM, the GI50 [7] was 3.05 µM and the TGI [7] was 10.4 µM. The CC50 [7, 8] was 2.83 µM.
